Measurements taken from ChEMBL document CHEMBL3102802, “Synthesis, modelling and biological characterization of 3-substituted-1H-indoles as ligands of GluN2B-containing N-methyl-d-aspartate receptors” (Bioorg Med Chem, 2014).

Legend:
[1] = molecular target: Glutamate receptor ionotropic, NMDA 2B (Rattus norvegicus) (UniProt Q00960); assay: Displacement of [3H]Ifenprodil from NMDA receptor GluN2B subunit in Wistar rat cerebral cortex at 0.1 uM; type: tissue-based
[2] = molecular target: Glutamate receptor ionotropic, NMDA 2B (Rattus norvegicus, UniProt Q00960); assay: Displacement of [3H]Ifenprodil from NMDA receptor GluN2B subunit in Wistar rat cerebral cortex; type: tissue-based
Glutamate receptor ionotropic, NMDA 2B (Rattus norvegicus, UniProt Q00960), sequence (Q00960 whole entry): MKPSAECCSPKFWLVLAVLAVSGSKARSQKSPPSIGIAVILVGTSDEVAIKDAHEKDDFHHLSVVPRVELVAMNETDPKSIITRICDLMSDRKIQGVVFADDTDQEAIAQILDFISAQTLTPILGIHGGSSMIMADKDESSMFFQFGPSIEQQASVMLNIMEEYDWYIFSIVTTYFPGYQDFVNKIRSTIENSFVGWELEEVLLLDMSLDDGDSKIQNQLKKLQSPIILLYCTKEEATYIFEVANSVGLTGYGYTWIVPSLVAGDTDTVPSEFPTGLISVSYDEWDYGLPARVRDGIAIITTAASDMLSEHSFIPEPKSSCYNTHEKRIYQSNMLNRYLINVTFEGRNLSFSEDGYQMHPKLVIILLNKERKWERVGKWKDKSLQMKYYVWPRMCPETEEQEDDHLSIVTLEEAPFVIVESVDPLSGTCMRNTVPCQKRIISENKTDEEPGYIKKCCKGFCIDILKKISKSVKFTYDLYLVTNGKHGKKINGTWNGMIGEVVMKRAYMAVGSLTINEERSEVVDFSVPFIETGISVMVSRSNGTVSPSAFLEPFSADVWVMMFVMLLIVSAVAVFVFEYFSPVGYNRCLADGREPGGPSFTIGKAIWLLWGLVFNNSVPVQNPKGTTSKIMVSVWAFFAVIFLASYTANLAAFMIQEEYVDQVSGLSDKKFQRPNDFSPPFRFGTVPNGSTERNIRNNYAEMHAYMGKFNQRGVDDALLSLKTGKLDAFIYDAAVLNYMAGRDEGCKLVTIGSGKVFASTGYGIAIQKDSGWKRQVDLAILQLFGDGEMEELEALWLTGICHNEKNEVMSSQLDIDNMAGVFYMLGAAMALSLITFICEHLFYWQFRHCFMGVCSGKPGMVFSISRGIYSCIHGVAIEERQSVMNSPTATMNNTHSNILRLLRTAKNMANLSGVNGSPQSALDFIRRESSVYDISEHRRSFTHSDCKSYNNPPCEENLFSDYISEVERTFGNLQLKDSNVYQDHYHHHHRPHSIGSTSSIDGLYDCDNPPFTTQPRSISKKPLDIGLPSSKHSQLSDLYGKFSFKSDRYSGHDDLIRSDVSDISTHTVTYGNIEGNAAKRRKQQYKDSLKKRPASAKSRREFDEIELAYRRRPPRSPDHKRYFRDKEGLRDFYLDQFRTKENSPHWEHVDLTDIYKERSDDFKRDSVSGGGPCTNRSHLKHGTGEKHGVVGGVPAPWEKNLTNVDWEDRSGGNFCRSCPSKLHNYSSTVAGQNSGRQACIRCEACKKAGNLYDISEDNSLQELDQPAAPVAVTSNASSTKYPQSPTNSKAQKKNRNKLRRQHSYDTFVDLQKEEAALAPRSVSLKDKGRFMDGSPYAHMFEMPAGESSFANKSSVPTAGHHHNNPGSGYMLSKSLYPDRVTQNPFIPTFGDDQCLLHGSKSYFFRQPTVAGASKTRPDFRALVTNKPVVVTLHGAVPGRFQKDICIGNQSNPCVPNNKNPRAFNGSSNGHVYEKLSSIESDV

[3] = Antioxidant activity of the compound assessed as inhibition of ABTS radicals at 9 uM after 20 mins by spectrophotometric analysis; type: functional
How it was run: (§1)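 ABTS radical cation generated from ABTS and potassium persulfate in 0.1 M phosphate buffer pH 7.0, left 16 h in the dark at room temperature. Blank absorbance at 734 nm adjusted to about 1.0. Samples from 2 mM stocks in MeOH/phosphate buffer 1:1. A734 read at room temperature after exactly 20 min. %inhibition = (Ablank − Asample)/Ablank, mean of triplicates.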

[4] = Antioxidant activity of the compound assessed as inhibition of ABTS radicals after 20 mins by spectrophotometric analysis; type: functional; how it was run: as §1
[5] = Antioxidant activity of the compound assessed as inhibition of ABTS radicals at 33 uM after 20 mins by spectrophotometric analysis; type: functional
[6] = molecular target: Glutamate receptor ionotropic, NMDA 2B (Rattus norvegicus) (UniProt Q00960); assay: Displacement of [3H]Ifenprodil from NMDA receptor GluN2B subunit in Wistar rat cerebral cortex at 10 uM; type: tissue-based
[7] = Antioxidant activity of the compound assessed as inhibition of ABTS radicals at 17 uM after 20 mins by spectrophotometric analysis; type: functional; how it was run: as §1
Mus musculus [8] = assay: Anticonvulsant activity in ip dosed sound-induced DBA/2 mouse seizure model assessed as clonus phase latency; type: functional; details: DBA/2, ip
How it was run: (§2)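 DBA/2 mice (8–12 g, 22–25 days old, either sex), groups of 10. Compound given ip at 0.1 mL/10 g in 50% DMSO/50% saline; vehicle controls. Auditory stimulus (12–16 kHz, 109 dB) applied 30 min later for 60 s or until tonic extension, after 60 s habituation. Latency to and incidence of seizure phases scored; Fisher's exact test. ED50 by Litchfield–Wilcoxon.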

Mus musculus [9] = assay: Anticonvulsant activity in ip dosed sound-induced DBA/2 mouse seizure model assessed as tonus phase latency; type: functional; details: DBA/2, ip; how it was run: as §2
[10] = molecular target: Glutamate receptor ionotropic, NMDA 2B (Mus musculus) (UniProt Q01097); assay: Antagonist activity at NMDA receptor GluN2B subunit in FVB mouse CA1 pyramidal neurons assessed as reversible reduction of excitatory post synaptic current amplitude at 50 nM at holding potential of -60 mV measured for 5 mins by patch clamp technique in presence of Mg2+free ACSF relative to control; type: cell-based; parameters: scale not given: the % may be the effect or the level left; details: Pyramidal neuron
Glutamate receptor ionotropic, NMDA 2B (Mus musculus), sequence (Q01097 whole entry): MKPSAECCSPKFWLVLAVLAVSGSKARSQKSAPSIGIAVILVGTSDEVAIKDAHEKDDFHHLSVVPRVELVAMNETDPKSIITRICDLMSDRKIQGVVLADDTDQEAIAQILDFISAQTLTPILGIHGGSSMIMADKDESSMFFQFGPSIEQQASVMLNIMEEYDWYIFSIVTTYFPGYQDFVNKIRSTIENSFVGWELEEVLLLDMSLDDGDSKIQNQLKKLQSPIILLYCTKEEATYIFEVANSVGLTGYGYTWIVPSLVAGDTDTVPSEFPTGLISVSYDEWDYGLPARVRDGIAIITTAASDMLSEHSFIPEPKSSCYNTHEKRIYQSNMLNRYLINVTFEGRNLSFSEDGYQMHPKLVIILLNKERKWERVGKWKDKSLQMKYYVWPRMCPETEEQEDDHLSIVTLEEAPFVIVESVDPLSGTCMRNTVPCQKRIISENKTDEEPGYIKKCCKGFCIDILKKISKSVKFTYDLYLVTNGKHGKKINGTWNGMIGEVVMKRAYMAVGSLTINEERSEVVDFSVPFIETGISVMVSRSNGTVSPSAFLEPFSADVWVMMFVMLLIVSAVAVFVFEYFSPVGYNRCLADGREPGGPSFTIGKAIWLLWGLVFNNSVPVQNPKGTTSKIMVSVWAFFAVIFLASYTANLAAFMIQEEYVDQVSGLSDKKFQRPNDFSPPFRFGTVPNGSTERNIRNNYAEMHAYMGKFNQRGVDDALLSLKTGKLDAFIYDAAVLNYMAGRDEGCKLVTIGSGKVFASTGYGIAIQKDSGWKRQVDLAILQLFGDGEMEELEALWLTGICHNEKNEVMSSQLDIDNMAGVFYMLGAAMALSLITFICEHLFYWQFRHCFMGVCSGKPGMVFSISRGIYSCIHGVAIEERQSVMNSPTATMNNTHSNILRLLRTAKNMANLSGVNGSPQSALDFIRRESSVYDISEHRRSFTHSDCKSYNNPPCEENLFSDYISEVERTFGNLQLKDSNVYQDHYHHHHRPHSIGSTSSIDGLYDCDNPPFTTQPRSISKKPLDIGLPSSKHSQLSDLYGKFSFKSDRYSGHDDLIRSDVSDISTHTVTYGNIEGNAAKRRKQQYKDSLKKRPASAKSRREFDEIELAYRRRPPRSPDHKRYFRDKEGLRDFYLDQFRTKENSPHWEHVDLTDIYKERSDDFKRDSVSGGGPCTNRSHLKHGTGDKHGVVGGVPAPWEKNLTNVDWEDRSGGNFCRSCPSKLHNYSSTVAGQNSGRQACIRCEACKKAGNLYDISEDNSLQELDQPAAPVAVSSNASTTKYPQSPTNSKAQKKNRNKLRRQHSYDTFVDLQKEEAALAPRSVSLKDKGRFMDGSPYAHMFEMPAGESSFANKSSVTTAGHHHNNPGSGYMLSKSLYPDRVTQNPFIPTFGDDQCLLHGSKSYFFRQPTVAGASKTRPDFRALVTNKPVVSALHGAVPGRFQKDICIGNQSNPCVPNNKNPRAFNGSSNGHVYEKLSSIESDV
How it was run: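 Whole-cell recordings of NMDA receptor-mediated EPSCs in mouse hippocampal slices, with glycine (10 µM) and bicuculline (5 µM) in the bath. Compound applied for 5 min, then washed out. EPSC amplitude taken as peak minus baseline and measured over 5 min in control and in drug for each neuron. Expressed as % of control, n = 4; unpaired Student's t test.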

[11] = molecular target: Glutamate receptor ionotropic, NMDA 2B (Homo sapiens, UniProt Q05586+Q13224); assay: Inhibition of NMDA receptor GluN2B subunit (unknown origin)

Glutamate receptor ionotropic, NMDA 2B (Rattus norvegicus), sequence (Q00960 27-1482 limits assumed): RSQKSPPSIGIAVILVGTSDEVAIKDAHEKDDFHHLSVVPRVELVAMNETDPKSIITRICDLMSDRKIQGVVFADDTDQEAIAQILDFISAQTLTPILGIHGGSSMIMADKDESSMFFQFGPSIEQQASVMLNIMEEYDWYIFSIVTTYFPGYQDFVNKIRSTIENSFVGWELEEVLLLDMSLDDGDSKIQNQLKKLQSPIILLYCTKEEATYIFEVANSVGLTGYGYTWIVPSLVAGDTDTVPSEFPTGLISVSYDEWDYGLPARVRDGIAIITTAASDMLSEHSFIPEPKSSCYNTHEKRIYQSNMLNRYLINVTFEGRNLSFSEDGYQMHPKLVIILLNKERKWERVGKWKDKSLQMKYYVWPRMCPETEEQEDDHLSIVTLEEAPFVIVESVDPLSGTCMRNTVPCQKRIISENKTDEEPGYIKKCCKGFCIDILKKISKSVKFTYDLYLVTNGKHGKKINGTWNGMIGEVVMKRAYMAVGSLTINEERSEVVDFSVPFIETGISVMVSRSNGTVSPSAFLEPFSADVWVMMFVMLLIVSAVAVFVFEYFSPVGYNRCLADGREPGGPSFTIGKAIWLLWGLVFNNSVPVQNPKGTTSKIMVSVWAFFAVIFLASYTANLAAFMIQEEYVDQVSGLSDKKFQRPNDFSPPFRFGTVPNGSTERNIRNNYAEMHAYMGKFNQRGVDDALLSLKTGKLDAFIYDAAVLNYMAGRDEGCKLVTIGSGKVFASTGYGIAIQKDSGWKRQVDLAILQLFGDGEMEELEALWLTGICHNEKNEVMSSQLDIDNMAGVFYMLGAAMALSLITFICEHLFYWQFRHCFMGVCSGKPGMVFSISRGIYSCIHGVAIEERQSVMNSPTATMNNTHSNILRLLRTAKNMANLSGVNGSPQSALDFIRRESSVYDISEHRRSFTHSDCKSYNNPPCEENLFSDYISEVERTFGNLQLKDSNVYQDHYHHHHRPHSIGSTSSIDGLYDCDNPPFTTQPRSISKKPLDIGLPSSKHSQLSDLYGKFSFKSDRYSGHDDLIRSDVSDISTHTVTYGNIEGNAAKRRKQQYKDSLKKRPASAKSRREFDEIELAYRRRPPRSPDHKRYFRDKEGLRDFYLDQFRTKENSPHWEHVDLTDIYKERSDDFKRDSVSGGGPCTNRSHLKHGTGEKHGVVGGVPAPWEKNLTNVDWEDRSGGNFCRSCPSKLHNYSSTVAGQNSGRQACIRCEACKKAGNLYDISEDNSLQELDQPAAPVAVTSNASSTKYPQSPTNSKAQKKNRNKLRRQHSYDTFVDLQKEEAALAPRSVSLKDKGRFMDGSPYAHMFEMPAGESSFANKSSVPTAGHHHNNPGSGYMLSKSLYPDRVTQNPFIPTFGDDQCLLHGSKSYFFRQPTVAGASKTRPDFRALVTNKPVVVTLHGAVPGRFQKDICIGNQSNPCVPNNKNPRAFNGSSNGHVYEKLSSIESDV

SMILES: Nc1ccc2c(C(=O)CN3CCC(Cc4ccc(F)cc4)CC3)c[nH]c2c1
- inhibition [1]: 12%

SMILES: COc1cc2[nH]cc(C(=O)CN3CCC(Cc4ccccc4)CC3)c2cc1OC
- inhibition [1]: 1%

SMILES: CS(=O)(=O)Nc1ccc2c(C(=O)CN3CCC(Cc4ccc(F)cc4)CC3)c[nH]c2c1
- inhibition [1]: 81%
- IC50 [2]: 0.0094 µM

SMILES: CS(=O)(=O)Nc1ccc2c(C(=O)C(=O)N3CCC(Cc4ccc(F)cc4)CC3)c[nH]c2c1
- inhibition [1]: 67%
- IC50 [2]: 0.018 µM

SMILES: O=C(CN1CCC(Cc2ccc(F)cc2)CC1)c1c[nH]c2cc(O)c(O)cc12
- inhibition [1]: 84%
- IC50 [2]: 0.03 µM

SMILES: O=C(C(=O)N1CCC(Cc2ccc(F)cc2)CC1)c1c[nH]c2ccc(O)cc12
- inhibition [1]: 11%

SMILES: O=C(C(=O)N1CCC(Cc2ccc(F)cc2)CC1)c1c[nH]c2cc(O)c(O)cc12
- inhibition [1]: 38%

SMILES: O=C(C(=O)N1CCC(Cc2ccc(F)cc2)CC1)c1c[nH]c2cc(O)ccc12
- inhibition [1]: 61%
- IC50 [2]: 0.02 µM

SMILES: Oc1ccc2[nH]ccc2c1
- inhibition [3]: 79.8%
- inhibition [4]: Dose-dependent effect
- inhibition [5]: > 90.1%

SMILES: COc1cc2[nH]cc(C(=O)C(=O)N3CCC(Cc4ccccc4)CC3)c2cc1OC
- inhibition [6]: 9%

SMILES: O=C(O)/C=C/c1ccc(O)c(O)c1
- inhibition [4]: Dose-dependent effect
- inhibition [7]: 71.5%
- inhibition [5]: > 93.4%

SMILES: COc1ccc2[nH]cc(C(=O)C(=O)N3CCC(Cc4ccc(F)cc4)CC3)c2c1
- inhibition [6]: 35%

SMILES: O=C(C(=O)N1CCC(Cc2ccccc2)CC1)c1c[nH]c2cc(O)c(O)cc12
- inhibition [1]: 40%

SMILES: COc1ccc2c(C(=O)C(=O)N3CCC(Cc4ccc(F)cc4)CC3)c[nH]c2c1
- inhibition [1]: 27%

SMILES: COc1ccc2c(C(=O)CN3CCC(Cc4ccc(F)cc4)CC3)c[nH]c2c1
- inhibition [6]: 82%

SMILES: COc1ccc2[nH]cc(C(=O)CN3CCC(Cc4ccc(F)cc4)CC3)c2c1
- inhibition [6]: 73%

SMILES: O=C(CN1CCC(Cc2ccccc2)CC1)c1c[nH]c2cc(O)c(O)cc12
- ED50 (Mus musculus [8]): 89.4 µmol/kg
- inhibition [1]: 91%
- IC50 [2]: 0.0055 µM
- ED50 (Mus musculus [9]): 76.7 µmol/kg
- Activity [10]: 57%

SMILES: O=C(CN1CCC(Cc2ccccc2)CC1)c1c[nH]c2ccccc12
- IC50 [11]: 0.769 µM

SMILES: O=C(CN1CCC(Cc2ccc(F)cc2)CC1)c1c[nH]c2cc(O)ccc12
- inhibition [1]: 82%
- IC50 [2]: 0.0091 µM

SMILES: O=C(CN1CCC(Cc2ccc(F)cc2)CC1)c1c[nH]c2ccc(O)cc12
- inhibition [1]: 60%
- IC50 [2]: 0.051 µM

SMILES: Oc1ccc2cc[nH]c2c1
- inhibition [3]: 83%
- inhibition [4]: Dose-dependent effect
- inhibition [5]: > 89.8%

SMILES: CS(=O)(=O)Nc1ccc2[nH]cc(C(=O)C(=O)N3CCC(Cc4ccc(F)cc4)CC3)c2c1
- inhibition [1]: 4%

SMILES: c1ccc2[nH]ccc2c1
- inhibition [4]: Dose-dependent effect
- inhibition [5]: 25.6%

SMILES: O=C(O)c1cc(O)c(O)c(O)c1
- inhibition [3]: 61.6%
- inhibition [4]: Dose-dependent effect
- inhibition [7]: > 94.1%
- inhibition [5]: > 93.9%

SMILES: CS(=O)(=O)Nc1ccc2[nH]cc(C(=O)CN3CCC(Cc4ccc(F)cc4)CC3)c2c1
- inhibition [1]: 10%

SMILES: Oc1cc2cc[nH]c2cc1O
- inhibition [3]: 54.4%
- inhibition [4]: Dose-dependent effect
- inhibition [7]: > 84.4%

SMILES: Nc1ccc2[nH]cc(C(=O)CN3CCC(Cc4ccc(F)cc4)CC3)c2c1
- inhibition [1]: 33%
